High-throughput results deposited in PubChem by Broad Institute.
PglD DTNB: C. jejuni PglD acetyltransferase inhibitors, primary screen, biochemical, DTNB colorimetric, single point; UDP-N-acetylbacillosamine N-acetyltransferase PglD (Campylobacter jejuni); purified PglD enzyme, DTNB colorimetric CoA detection; inhibition, % at 12.5 µM; actives 0.098% (n = 360,000); AID 602405, 2012; in the data active = inhibition above about 16%, passing the limit was not always enough
E-selectin induc: E-selectin induction in HUVECs, primary screen, imaging, HUVEC, immunofluorescence imaging, single point; P16581; actives 0.37% (n = 260,000); normalized: neutral wells 0, TNF-alpha wells 100; activation, % at 7.58 µM;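 active = mean E-selectin-positive cell signal at least 10% of the positive control, reached in at least 60% of replicates, without over 20% cell loss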
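Read-out: % PE-positive cells | Test system: HUVEC | Doses: One compound dose added by pin transfer | Buffer or medium: EGM-2 over gelatin coat | Signal: Immunofluorescence imaging | Benchmarks: TNF-alpha, DMSO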
RAD54 branch: inhibitors of human RAD54 branch migration, primary screen, biochemical, fluorescence, single point | RAD54 Holliday junction branch migration, FAM/BHQ fluorescence | inhibition, % at 10.4 µM | actives 0.14% (n = 360,000);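 active = mean normalized replicate activity at least 40 and at least half of replicates scoring 40 or more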;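 also: 0% = median of neutral control wells and 100% = median of positive control wells; inhibitors cause a drop in the FAM fluorescence signal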
RAD52 anneal inh: RAD52 DNA annealing inhibitors, primary screen, biochemical, FRET, single point, set 2; DNA repair protein RAD52 homolog (Homo sapiens), P43351; recombinant RAD52 DNA annealing, FRET fluorescence; inhibition, % at 18.7 µM; actives 0.46% (n = 360,000); AID 651710, 2012;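 active = every replicate showing at least 50% inhibition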
Target sequence (P43351 whole entry, looked up): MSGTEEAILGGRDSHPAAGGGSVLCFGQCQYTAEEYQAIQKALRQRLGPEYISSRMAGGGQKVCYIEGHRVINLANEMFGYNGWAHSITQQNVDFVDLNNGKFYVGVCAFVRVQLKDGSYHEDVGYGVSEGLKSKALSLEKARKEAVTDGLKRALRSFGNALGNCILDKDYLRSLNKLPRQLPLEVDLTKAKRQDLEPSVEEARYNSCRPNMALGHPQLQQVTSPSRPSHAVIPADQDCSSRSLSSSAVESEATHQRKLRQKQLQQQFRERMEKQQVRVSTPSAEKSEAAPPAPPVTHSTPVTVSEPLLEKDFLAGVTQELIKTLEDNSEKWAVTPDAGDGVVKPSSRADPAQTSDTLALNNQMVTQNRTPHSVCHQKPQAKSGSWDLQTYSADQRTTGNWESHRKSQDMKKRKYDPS
Ecoli rRNA inh: reduced GFP signal of wild-type E. coli, primary screen, bacterial rRNA inhibitor project, GFP/RFP fluorescence, OD600, single point; E. coli WT GFP vs humanized-ribosome RFP mutants, 24 h; hits give low values; DMSO median 0, no signal -100; GFP signal change (wild-type ribosome), % (test concentration not listed); actives 1.6% (n = 350,000); AID 720706, 2013;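 active = significant combined selectivity score with lowered wild-type GFP, culture density cut under 30%, mutant RFP and density less affected; inactive = any of these conditions unmet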
Xi reactivation: activators of inactive X chromosome reactivation, primary screen, imaging, XiGFP fibroblasts, GFP high-content imaging, set 2; XiGFP mouse fibroblasts, % GFP-positive cells imaging, 3 d; cells co-treated with 5-aza-dC sensitizer; scaled so ellipticine positive control = 100%; activation, % at 7.58 µM; actives 0.055% (n = 360,000); AID 743238, 2013;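 active = mean normalized replicate activation at least 10% and every replicate at or above 10%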;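 also: 0% = median of on-plate neutral control wells and 100% = ellipticine 6 µM median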
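Material: SV40-immortalized XiGFP fibroblast cells, line 68-5-11 | Buffer or medium: DMEM containing 5-aza-dC | Dosing: One concentration, pinned | Times: 3 d treatment, 15 min room-temperature fixation | Controls: Ellipticine 6 µM positive control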
RAD52 DNA ctr: DNA-binding compounds via dye displacement, dose response, artefact control for RAD52 inhibitor project, biochemical, fluorescence polarization, cherry-pick; AID 652128, 2013; shares compounds with RAD52 anneal inh; actives 8% (n = 1,000); Salmon sperm DNA/acridine orange FP displacement; AC50, µM;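 active = fitted half-maximal concentration for signal loss at or below twice the highest dose tested, in every separate run, actives reach about 64 µM in these data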
The depositor's hits bear a star; i = inactive; ? = inconclusive; · = no result shown; ! = repeats disagree. Compounds with a hit are over-represented: about 2% of the library has one in this group of screens.

SMILES	PglD DTNB	E-selectin induc	RAD54 branch	RAD52 anneal inh	Ecoli rRNA inh	Xi reactivation	RAD52 DNA ctr
CC1(C(=O)Nc2ccc3c(c2)OCCO3)CN(S(C)(=O)=O)CC(=O)N1CCc1ccccc1F (stereo unspecified)	·	0	·	2	2	0	·
CCCCCCCCCCCCC/C=C/[C@@H](O)[C@@H](N)CO	4	?	8	55*	·	0	i
COc1ccc(/C=C2\Sc3ccc(C(=O)NCCN4CCCCCC4)cc3N(C)C2=O)cc1	-6	·	6	56*	-6	0	i
O=C(C[C@H]1CC[C@H]2[C@@H](COC[C@@H](O)CN2C(=O)c2ccccc2F)O1)N1CCN(c2ccccc2)CC1	-4	0	3	-6	1	0	·
Cc1cccc(CCNC(=O)c2oc3c(C)c(C)ccc3c2C)n1	5	0	0	6	-23	0	·
Cc1ccc2cc(C#N)c(NCCNC(=S)NCCCN(C)C)nc2c1C	·	·	·	100*	5	0	i
COc1ccc(N2CCc3c(C)nc4c(OC)cccc4c32)cc1	·	4	·	52*	-8	1	i
Cc1cc(C)c2nc(NCCCNC(=S)NCCCN(C)C)c(C#N)cc2c1	·	·	·	94*	0	0	i
CN(C)CC(=O)N[C@H]1CC[C@@H](CC(=O)O)O[C@@H]1CO	·	0	·	4	-3	0	·
COc1cccc(/C=C2/Sc3ccc(C(=O)NCCN4CCCC4)cc3NC2=O)c1	1	·	41	92*	-30	0	i
COc1ccccc1/C=C/CN1CCCC(CO)(Cc2cccc(Cl)c2)C1 (stereo unspecified)	0	·	-14	-87	-45	1	·
CCN(CC)CCNC(=S)Nc1ccc2nc(N3CCCC3)cc(C)c2c1	·	·	·	76*	22	0	i
C/C(=N\NC(=O)c1nnn(-c2nonc2N)c1CN1CCC(C)CC1)c1ccc(Br)cc1	-4	4	0	72*	1	0	i
C[C@@H]1CCCCO[C@@H](CN(C)C(=O)Nc2ccc(F)cc2)[C@H](C)CN([C@@H](C)CO)C(=O)c2cc(NC(=O)Nc3ccc(F)cc3)ccc2O1	0	·	-5	-5	-1	0	·
COc1cc(/C=C2\SC(=O)N(CCN)C2=O)ccc1OS(=O)(=O)c1cc(C)ccc1C	·	-2	·	84*	-48	0	i
C[N+]1(CC(=O)NNc2c3ccccc3nc3ccccc23)CCOCC1	·	-1	·	101*	-12	1	9µM*
C[C@@H]1CN([C@H](C)CO)C(=O)c2cc(NC(=O)CCC(F)(F)F)ccc2O[C@H]1CN(C)C(=O)Nc1cccc2ccccc12	-1	-2	1	-3	3	0	·
O=C(CCC(=O)c1cccs1)OCC(=O)c1ccc(F)cc1	-4	0	2	-11	6	0	·
Cc1ccc(S(=O)(=O)Nc2cccc3c2O[C@H](CN(C)C(=O)Nc2c(C)noc2C)[C@@H](C)CN([C@H](C)CO)C3=O)cc1	9	0	3	2	2	0	·
CC1CN(C)C(C)c2c1oc1ccc(N)cc21 (stereo unspecified)	·	0	·	95*	1	0	i
C[C@H](CO)N1C[C@H](C)[C@@H](CN(C)C(=O)C2CCCCC2)Oc2cc(C#CC3CC3)ccc2S1(=O)=O	·	0	·	·	-5	-1	·
O=c1[nH]c(SCCOc2ccccc2F)nc2ccccc12	·	·	·	0	4	0	·
CC(=O)N1[C@H](CO)[C@H]2c3ccccc3N(S(=O)(=O)c3ccccc3)C[C@H]21	-4	0	-4	-1	0	0	·
CC(=O)OCCc1[nH]c2ccccc2c1C	4	1	8	-4	4	0	·
CCN(CCN(C)C)C(=O)c1ccc2c(c1NCCO)C(=O)c1ccccc1C2=O	·	0	·	58*	-33	0	58µM*
SMILES	PglD DTNB	E-selectin induc	RAD54 branch	RAD52 anneal inh	Ecoli rRNA inh	Xi reactivation	RAD52 DNA ctr
CCOC(=O)c1cc(Cl)c2c(ccc3ccccc32)n1	3	·	10	0	1	0	·
Cc1nc2ccccc2c2oc(C(=O)NCCCN3CCCC3=O)cc12	-4	0	8	-4	-6	0	·
Cc1ccc(C2C3=C(CC(C)(C)CC3=O)NC3=C2C(=O)c2ccccc23)cc1 (stereo unspecified)	·	0	·	·	·	0	·
Cc1cc(N/N=C/c2ccccc2O)c2ccccc2n1	-14	·	104*	102*	-51	0	i
C[C@@H]1CNCCN1c1ccc(N2CCS(=O)(=O)CC2)c(C#N)c1	·	0	·	55*	9	0	i
Cc1ccc(S(=O)(=O)Nc2ccc3c(c2)C(=O)N([C@@H](C)CO)C[C@@H](C)[C@H](CN(C)S(=O)(=O)c2cccs2)O3)cc1	1	0	0	-23	-5	-1	·
COc1ccc(O)c(CN2CCN(C/C=C/c3ccccc3)CC2)c1	3	·	-3	·	·	·	·
C[C@@H]1CN([C@@H](C)CO)C(=O)Cc2cc(NS(=O)(=O)c3cccs3)ccc2O[C@@H]1CN(C)C(=O)Nc1ccc(F)cc1	-2	0	8	-1	3	0	·
CN(C)CCCNc1nc2cc(-c3cnn(Cc4ccccc4)c3)sc2c(=O)n1C	-6	1	48	59*	0	0	i
O=C1c2c(O)ccc(O)c2C(=O)c2c(NCCNCCO)ccc(NCCNCCO)c21	3	3	122*	102*	·	0	1.5µM*!
C[C@H](O)C#Cc1cnc2c(c1)C(=O)N([C@H](C)CO)C[C@@H](C)[C@@H](CN(C)C(=O)Cc1ccncc1)O2	-2	-1	-6	-36	2	0	·
Cc1ccc(C)n1-c1nnc(N2CCC(C(=O)NCCCN3CCN(C)CC3)CC2)s1	-2	0	-5	70*	10	0	i
N#C/C(=N\O)c1nc2ccccc2[nH]1	·	·	·	·	·	0	·
